Experimental data: ChEMBL document CHEMBL4811305, “Development of potent and selective Cathepsin C inhibitors free of aortic binding liability by application of a conformational restriction strategy” (Bioorg Med Chem Lett, 2021)
pIC50: −log10 of the molar value. Blank lines part the entries; values can stand above or below the compound they belong to.

Assays:
Dipeptidyl peptidase 1 [1] = biological target: T1, Dipeptidyl peptidase 1 (Homo sapiens, UniProt P53634); experiment: Inhibition of human cathepsin C at 1 uM relative to control
T1 sequence (P53634 25-134 limits assumed): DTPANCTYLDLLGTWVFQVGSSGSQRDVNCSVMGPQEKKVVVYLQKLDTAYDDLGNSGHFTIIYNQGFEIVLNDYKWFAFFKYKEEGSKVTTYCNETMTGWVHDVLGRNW
T1 sequence (P53634 231-394 limits assumed): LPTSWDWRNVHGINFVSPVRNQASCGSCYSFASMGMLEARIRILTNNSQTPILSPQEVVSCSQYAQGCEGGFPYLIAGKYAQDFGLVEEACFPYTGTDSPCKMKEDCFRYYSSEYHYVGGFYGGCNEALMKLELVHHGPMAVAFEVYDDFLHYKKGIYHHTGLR
T1 sequence (P53634 395-463 limits assumed): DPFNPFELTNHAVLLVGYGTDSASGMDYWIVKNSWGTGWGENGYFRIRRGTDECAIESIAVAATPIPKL

Dipeptidyl peptidase 1 [2] = biological target: T1, Dipeptidyl peptidase 1; experiment: Inhibition of human cathepsin C
Summary of the method: (§1)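 Values are means of two independent experiments, each run in duplicate.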

Dipeptidyl peptidase 1 [3] = biological target: T1, Dipeptidyl peptidase 1; experiment: Inhibition of human cathepsin C at 10 uM relative to control
Dipeptidyl peptidase 1 [4] = biological target: T1, Dipeptidyl peptidase 1; experiment: Inhibition of cellular cathepsin C (unknown origin); summary of the method: as §1
[5] = Half life of the compound in 0.1M phosphate buffer at pH 7.4 by HPLC-UV analysis; format: physicochemical
Summary of the method: (§2)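 Each compound was spiked in bulk into propionaldehyde dissolved in 0.1 M phosphate buffer, pH 7.4. Aliquots were taken at intervals and analysed by HPLC-UV to give percent parent remaining, with incubations lasting up to 15 h. Half-life was calculated from the disappearance of parent. Where no analyte remained at 15 h, only the 2 h data were used. Adduct identity was confirmed as molecular ion +40 amu. This was a single experiment (n = 1).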

[6] = Aldehyde reactivity of the compound in 0.1M phosphate buffer assessed as compound remaining at pH 7.4 measured after 2 hrs in presence of propionaldehyde by HPLC-UV analysis; format: ADME; conditions: phosphate buffer with propionaldehyde, read-out: Stabilty; summary of the method: as §2
[7] = Aldehyde reactivity of the compound in 0.1M phosphate buffer assessed as compound remaining at pH 7.4 measured after 1 hr in presence of propionaldehyde by HPLC-UV analysis; format: ADME; conditions: phosphate buffer with propionaldehyde, read-out: Stabilty; summary of the method: as §2
[8] = Aldehyde reactivity of the compound in 0.1M phosphate buffer assessed as compound remaining at pH 7.4 measured after 15 hrs in presence of propionaldehyde by HPLC-UV analysis; format: ADME; conditions: phosphate buffer with propionaldehyde, read-out: Stabilty; summary of the method: as §2
[9] = Stability of the compound in mouse plasma; format: ADME, cell-free
CYP2C9 [10] = biological target: T2, CYP2C9 (Homo sapiens, UniProt P11712); experiment: Inhibition of CYP2C9 (unknown origin) at 1 uM relative to control; format: ADME
T2 sequence (P11712 whole entry): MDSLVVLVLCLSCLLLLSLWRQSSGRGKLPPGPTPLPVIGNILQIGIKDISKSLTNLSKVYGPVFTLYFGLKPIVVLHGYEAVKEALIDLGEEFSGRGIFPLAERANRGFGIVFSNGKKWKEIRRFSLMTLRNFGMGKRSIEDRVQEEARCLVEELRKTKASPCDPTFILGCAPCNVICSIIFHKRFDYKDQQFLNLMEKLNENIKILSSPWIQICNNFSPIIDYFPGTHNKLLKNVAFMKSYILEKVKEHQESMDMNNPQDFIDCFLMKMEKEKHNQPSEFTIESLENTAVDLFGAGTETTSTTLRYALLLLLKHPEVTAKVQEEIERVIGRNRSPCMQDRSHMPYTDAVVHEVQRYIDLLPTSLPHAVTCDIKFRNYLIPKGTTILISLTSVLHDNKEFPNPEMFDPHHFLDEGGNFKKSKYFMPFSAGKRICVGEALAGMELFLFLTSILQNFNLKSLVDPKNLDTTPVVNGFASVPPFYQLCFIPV

[11] = Metabolic stability in mouse liver microsomes assessed as compound remaining measured after 60 mins; format: ADME, Microsome; conditions: read-out: Stabilty
Summary of the method: (§3)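 The readout was percent of parent remaining after 60 min incubation with liver microsomal preparations. Values are the mean of three replicates ± SD.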

CYP2D6 [12] = biological target: T3, CYP2D6 (Homo sapiens, UniProt P10635); experiment: Inhibition of CYP2D6 (unknown origin) at 1 uM relative to control; format: ADME
T3 sequence (P10635 whole entry): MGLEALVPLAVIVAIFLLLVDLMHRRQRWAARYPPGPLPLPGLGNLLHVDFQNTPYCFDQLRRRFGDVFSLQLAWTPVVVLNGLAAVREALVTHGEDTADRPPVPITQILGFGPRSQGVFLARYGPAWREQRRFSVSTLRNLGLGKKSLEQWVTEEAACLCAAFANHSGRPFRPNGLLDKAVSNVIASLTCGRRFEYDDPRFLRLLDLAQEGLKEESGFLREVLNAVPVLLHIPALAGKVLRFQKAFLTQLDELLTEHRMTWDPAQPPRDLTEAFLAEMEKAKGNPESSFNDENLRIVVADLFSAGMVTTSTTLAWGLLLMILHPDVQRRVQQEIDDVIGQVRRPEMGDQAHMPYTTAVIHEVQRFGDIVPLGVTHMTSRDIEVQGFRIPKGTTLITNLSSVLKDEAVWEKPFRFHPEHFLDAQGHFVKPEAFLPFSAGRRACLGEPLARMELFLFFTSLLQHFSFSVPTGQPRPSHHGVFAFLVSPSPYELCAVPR

CYP2C19 [13] = biological target: T4, CYP2C19 (Homo sapiens, UniProt P33261); experiment: Inhibition of CYP2C19 (unknown origin) at 10 uM relative to control; format: ADME
T4 sequence (P33261 whole entry): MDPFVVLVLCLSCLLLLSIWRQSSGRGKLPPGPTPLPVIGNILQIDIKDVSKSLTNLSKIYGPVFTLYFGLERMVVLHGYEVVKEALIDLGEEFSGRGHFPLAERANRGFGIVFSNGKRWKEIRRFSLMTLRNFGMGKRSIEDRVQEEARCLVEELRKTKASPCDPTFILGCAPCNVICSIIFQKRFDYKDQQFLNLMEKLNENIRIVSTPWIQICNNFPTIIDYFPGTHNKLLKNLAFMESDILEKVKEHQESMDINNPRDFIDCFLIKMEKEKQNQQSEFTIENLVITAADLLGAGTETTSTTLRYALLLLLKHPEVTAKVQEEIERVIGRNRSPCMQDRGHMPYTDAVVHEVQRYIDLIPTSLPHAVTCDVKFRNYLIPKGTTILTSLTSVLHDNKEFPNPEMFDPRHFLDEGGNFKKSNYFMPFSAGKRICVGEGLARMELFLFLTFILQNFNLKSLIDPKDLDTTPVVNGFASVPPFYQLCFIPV

Homo sapiens [14] = species on record: Homo sapiens; experiment: Selectivity for human cathepsin C over cathepsin B (unknown origin)
Homo sapiens [15] = species on record: Homo sapiens; experiment: Selectivity for human cathepsin C over cathepsin S (unknown origin)
CYP1A2 [16] = biological target: T5, CYP1A2 (Homo sapiens, UniProt P05177); experiment: Inhibition of CYP1A2 (unknown origin) at 10 uM relative to control; format: ADME
T5 sequence (P05177 whole entry): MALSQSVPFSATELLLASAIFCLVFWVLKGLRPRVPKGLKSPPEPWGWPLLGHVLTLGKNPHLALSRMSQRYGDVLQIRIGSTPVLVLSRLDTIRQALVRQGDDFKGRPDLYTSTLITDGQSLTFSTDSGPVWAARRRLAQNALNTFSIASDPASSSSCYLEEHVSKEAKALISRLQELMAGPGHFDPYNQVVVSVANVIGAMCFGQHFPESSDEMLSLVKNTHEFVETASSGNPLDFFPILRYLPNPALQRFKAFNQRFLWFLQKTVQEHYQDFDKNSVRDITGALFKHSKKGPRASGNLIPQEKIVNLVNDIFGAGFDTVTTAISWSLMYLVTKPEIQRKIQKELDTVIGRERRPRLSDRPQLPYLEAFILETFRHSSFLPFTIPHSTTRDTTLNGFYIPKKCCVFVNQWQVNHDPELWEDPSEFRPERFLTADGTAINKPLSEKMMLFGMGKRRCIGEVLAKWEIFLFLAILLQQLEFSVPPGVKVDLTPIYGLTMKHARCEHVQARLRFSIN

[17] = Stability of the compound in rat plasma; format: ADME, cell-free
[18] = Metabolic stability in rat liver microsomes assessed as compound remaining measured after 60 mins; format: ADME, Microsome; conditions: read-out: Stabilty; summary of the method: as §3
CYP2C8 [19] = biological target: T6, CYP2C8 (Homo sapiens, UniProt P10632); experiment: Inhibition of CYP2C8 (unknown origin) at 10 uM relative to control; format: ADME
T6 sequence (P10632 whole entry): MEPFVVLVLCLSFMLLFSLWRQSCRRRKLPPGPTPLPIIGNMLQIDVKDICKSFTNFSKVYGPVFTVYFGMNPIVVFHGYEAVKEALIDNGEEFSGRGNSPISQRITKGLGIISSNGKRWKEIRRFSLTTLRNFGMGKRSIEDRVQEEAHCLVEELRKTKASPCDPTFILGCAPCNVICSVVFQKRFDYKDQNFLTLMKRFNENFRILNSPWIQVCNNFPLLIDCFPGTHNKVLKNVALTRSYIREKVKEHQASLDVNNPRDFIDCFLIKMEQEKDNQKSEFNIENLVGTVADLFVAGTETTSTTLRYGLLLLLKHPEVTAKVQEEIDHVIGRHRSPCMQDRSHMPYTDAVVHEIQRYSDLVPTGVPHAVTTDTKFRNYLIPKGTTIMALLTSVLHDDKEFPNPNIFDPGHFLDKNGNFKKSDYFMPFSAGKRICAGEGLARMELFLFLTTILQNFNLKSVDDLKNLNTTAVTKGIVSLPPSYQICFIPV

CYP3A4 [20] = biological target: T7, CYP3A4 (Homo sapiens, UniProt P08684); experiment: Inhibition of CYP3A4 (unknown origin) at 1 uM relative to control; format: ADME
T7 sequence (P08684 whole entry): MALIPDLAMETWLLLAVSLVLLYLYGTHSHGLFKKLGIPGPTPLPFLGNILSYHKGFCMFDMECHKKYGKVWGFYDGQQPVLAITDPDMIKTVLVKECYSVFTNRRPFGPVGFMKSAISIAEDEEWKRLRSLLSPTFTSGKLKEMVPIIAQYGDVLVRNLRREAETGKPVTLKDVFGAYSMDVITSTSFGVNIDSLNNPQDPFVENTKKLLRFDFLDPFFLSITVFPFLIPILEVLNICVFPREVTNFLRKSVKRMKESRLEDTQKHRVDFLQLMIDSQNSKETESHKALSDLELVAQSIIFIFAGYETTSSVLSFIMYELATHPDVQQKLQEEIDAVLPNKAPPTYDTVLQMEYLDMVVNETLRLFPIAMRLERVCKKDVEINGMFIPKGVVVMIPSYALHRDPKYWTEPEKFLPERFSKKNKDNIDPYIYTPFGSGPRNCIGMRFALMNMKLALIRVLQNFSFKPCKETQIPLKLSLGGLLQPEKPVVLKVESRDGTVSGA

CYP2D6 [21] = biological target: T3, CYP2D6; experiment: Inhibition of CYP2D6 (unknown origin) at 10 uM relative to control; format: ADME
Homo sapiens [22] = species on record: Homo sapiens; experiment: Selectivity for human cathepsin C over cathepsin L (unknown origin)
CYP2C9 [23] = biological target: T2, CYP2C9; experiment: Inhibition of CYP2C9 (unknown origin) at 10 uM relative to control; format: ADME
[24] = Stability of the compound in human plasma; format: ADME, cell-free
CYP2C8 [25] = biological target: T6, CYP2C8; experiment: Inhibition of CYP2C8 (unknown origin) at 1 uM relative to control; format: ADME
CYP2C19 [26] = biological target: T4, CYP2C19; experiment: Inhibition of CYP2C19 (unknown origin) at 1 uM relative to control; format: ADME
CYP1A2 [27] = biological target: T5, CYP1A2; experiment: Inhibition of CYP1A2 (unknown origin) at 1 uM relative to control; format: ADME
Homo sapiens [28] = species on record: Homo sapiens; experiment: Selectivity for human cathepsin C over cathepsin K (unknown origin)
[29] = Metabolic stability in human liver microsomes assessed as compound remaining measured after 60 mins; format: ADME, Microsome; conditions: read-out: Stabilty; summary of the method: as §3
CYP3A4 [30] = biological target: T7, CYP3A4; experiment: Inhibition of CYP3A4 (unknown origin) at 10 uM relative to control; format: ADME

SMILES: N#Cc1ccc(-c2ccc(C[C@@H](C#N)NC(=O)[C@@H]3CC4(CCCCC4)CN3)cc2)cc1
inhibition (Dipeptidyl peptidase 1 [1]): 84.3%
pIC50 (Dipeptidyl peptidase 1 [2]): 6.64
inhibition (Dipeptidyl peptidase 1 [3]): 99.3%

SMILES: N#Cc1ccc(-c2ccc(C[C@@H](C#N)NC(=O)[C@@H]3CN4CCC[C@@H]4CN3)cc2)cc1
inhibition (Dipeptidyl peptidase 1 [1]): 4.63%
inhibition (Dipeptidyl peptidase 1 [3]): 22.8%

SMILES: N#Cc1ccc(-c2ccc(C[C@@H](C#N)NC(=O)[C@H]3CN4CCC[C@H]4CN3)cc2)cc1
inhibition (Dipeptidyl peptidase 1 [1]): 68.3%
pIC50 (Dipeptidyl peptidase 1 [2]): 6.40
inhibition (Dipeptidyl peptidase 1 [3]): 95%

SMILES: N#Cc1ccc(-c2ccc(C[C@@H](C#N)NC(=O)[C@@H](N)C34CC5CC(CC(O)(C5)C3)C4)cc2)cc1
inhibition (Dipeptidyl peptidase 1 [1]): 3.29%
inhibition (Dipeptidyl peptidase 1 [3]): 2.19%

SMILES: N#Cc1ccc(-c2ccc(C[C@@H](C#N)NC(=O)[C@H]3CN4CCC[C@@H]4CN3)cc2)cc1
inhibition (Dipeptidyl peptidase 1 [1]): 1.11%
inhibition (Dipeptidyl peptidase 1 [3]): 1.11%

SMILES: N#Cc1ccc(-c2ccc(C[C@@H](C#N)NC(=O)C3(N)CCOCC3)cc2)cc1
inhibition (Dipeptidyl peptidase 1 [1]): 99.2%
remaining at 1 h [7]: 15%
inhibition (Dipeptidyl peptidase 1 [3]): 99.9%
half-life [5]: 0.36 h

SMILES: N#Cc1ccc(-c2ccc(C[C@@H](C#N)NC(=O)[C@@H]3C[C@H]4CCC[C@@H]4N3)cc2)cc1
inhibition (Dipeptidyl peptidase 1 [1]): 6.55%
remaining at 15 h [8]: 100%
inhibition (Dipeptidyl peptidase 1 [3]): 50.1%

SMILES: N#Cc1ccc(-c2ccc(C[C@@H](C#N)NC(=O)[C@@H]3CC4CCCC[C@@H]4N3)cc2)cc1 (single isomer, unassigned)
inhibition (Dipeptidyl peptidase 1 [1]): 88.7%
pIC50 (Dipeptidyl peptidase 1 [2]): 6.81
inhibition (Dipeptidyl peptidase 1 [3]): 99%
pIC50 (Dipeptidyl peptidase 1 [4]): 5.77

SMILES: N#Cc1ccc(-c2ccc(C[C@@H](C#N)NC(=O)[C@@H]3CC4(CCCC4)CN3)cc2)cc1
inhibition (Dipeptidyl peptidase 1 [1]): 99%
remaining at 15 h [8]: 0%
pIC50 (Dipeptidyl peptidase 1 [2]): 7.99
inhibition (Dipeptidyl peptidase 1 [3]): 99.7%
pIC50 (Dipeptidyl peptidase 1 [4]): 7.16
half-life [5]: 0.56 h

SMILES: Cn1c(=O)oc2ccc(-c3ccc(C[C@@H](C#N)NC(=O)[C@@H]4CNCCCO4)cc3)cc21 [BRENSOCATIB]
remaining at 15 h [8]: 95%
half-life [5]: > 15 h

SMILES: N#Cc1ccc(-c2ccc(C[C@@H](C#N)NC(=O)[C@@H]3C[C@H]4CCC[C@H]4N3)cc2)cc1
inhibition (Dipeptidyl peptidase 1 [1]): 85.6%
remaining at 15 h [8]: 7%
pIC50 (Dipeptidyl peptidase 1 [2]): 7.11
inhibition (Dipeptidyl peptidase 1 [3]): 98.2%
pIC50 (Dipeptidyl peptidase 1 [4]): 7.10
half-life [5]: 5.3 h

SMILES: N#Cc1ccc(-c2ccc(C[C@@H](C#N)NC(=O)[C@@H]3CN4CCC[C@H]4CN3)cc2)cc1
inhibition (Dipeptidyl peptidase 1 [1]): 1.2%
inhibition (Dipeptidyl peptidase 1 [3]): 0%

Now from value to compound:

inhibition (Dipeptidyl peptidase 1 [1]): 97.2%
pIC50 (Dipeptidyl peptidase 1 [2]): 7.56
inhibition (Dipeptidyl peptidase 1 [3]): 98.2%
pIC50 (Dipeptidyl peptidase 1 [4]): 6.82
SMILES: N#Cc1ccc(-c2ccc(C[C@@H](C#N)NC(=O)[C@@H]3CC4(CCC4)CN3)cc2)cc1

inhibition (Dipeptidyl peptidase 1 [1]): 83.9%
pIC50 (Dipeptidyl peptidase 1 [2]): 6.65
inhibition (Dipeptidyl peptidase 1 [3]): 97.9%
SMILES: N#Cc1ccc(-c2ccc(C[C@@H](C#N)NC(=O)[C@@H]3C[C@@H]4C[C@@H]4N3)cc2)cc1

inhibition (Dipeptidyl peptidase 1 [1]): 91.5%
pIC50 (Dipeptidyl peptidase 1 [2]): 7.04
inhibition (Dipeptidyl peptidase 1 [3]): 99.1%
half-life [5]: 0.56 h
remaining at 2 h [6]: 8.5%
SMILES: N#Cc1ccc(-c2ccc(C[C@@H](C#N)NC(=O)[C@@H]3CCCN3)cc2)cc1

inhibition (Dipeptidyl peptidase 1 [1]): 92.4%
pIC50 (Dipeptidyl peptidase 1 [2]): 7.11
inhibition (Dipeptidyl peptidase 1 [3]): 99.5%
SMILES: N#Cc1ccc(-c2ccc(C[C@@H](C#N)NC(=O)[C@@H]3CC4(CC4)CN3)cc2)cc1

Stabilty [9]: Stable
inhibition at 1 µM (CYP2C9 [10]): 12%
remaining at 1 h [11]: 6%
inhibition at 1 µM (CYP2D6 [12]): 69.7%
inhibition (Dipeptidyl peptidase 1 [1]): 99.2%
inhibition at 10 µM (CYP2C19 [13]): 38.4%
Selectivity ratio (Homo sapiens [14]): 2260
remaining at 15 h [8]: 97%
Selectivity ratio (Homo sapiens [15]): 4400
inhibition at 10 µM (CYP1A2 [16]): 43.7%
Stabilty [17]: Stable
remaining at 1 h [18]: 3%
pIC50 (Dipeptidyl peptidase 1 [2]): 8.03
inhibition at 10 µM (CYP2C8 [19]): 40.1%
inhibition (Dipeptidyl peptidase 1 [3]): 100%
inhibition at 1 µM (CYP3A4 [20]): 2.2%
inhibition at 10 µM (CYP2D6 [21]): 88.3%
pIC50 (Dipeptidyl peptidase 1 [4]): 6.16
Selectivity ratio (Homo sapiens [22]): 10800
inhibition at 10 µM (CYP2C9 [23]): 32.4%
Stabilty [24]: Stable
inhibition at 1 µM (CYP2C8 [25]): 11.8%
inhibition at 1 µM (CYP2C19 [26]): 17.1%
half-life [5]: > 15 h
inhibition at 1 µM (CYP1A2 [27]): 15.2%
Selectivity ratio (Homo sapiens [28]): 93
remaining at 1 h [29]: 1%
inhibition at 10 µM (CYP3A4 [30]): 33.8%
SMILES: N#Cc1ccc(-c2ccc(C[C@@H](C#N)NC(=O)[C@@H]3C[C@@H]4CCC[C@@H]4N3)cc2)cc1

inhibition (Dipeptidyl peptidase 1 [1]): 75.5%
remaining at 15 h [8]: 48%
pIC50 (Dipeptidyl peptidase 1 [2]): 6.51
inhibition (Dipeptidyl peptidase 1 [3]): 96.3%
pIC50 (Dipeptidyl peptidase 1 [4]): 5.01
half-life [5]: 15.8 h
SMILES: N#Cc1ccc(-c2ccc(C[C@@H](C#N)NC(=O)[C@@H]3COCCN3)cc2)cc1

inhibition (Dipeptidyl peptidase 1 [1]): 2.2%
inhibition (Dipeptidyl peptidase 1 [3]): 14.2%
SMILES: N#Cc1ccc(-c2ccc(C[C@@H](C#N)NC(=O)[C@H]3COCCN3)cc2)cc1
